In the library only some 3.1% were active in any assay of this set; here they are far more common.
KCNQ1 act: human KCNQ1 channel potentiation or activation | 0.35% of 310,000 active | B-score at 10 µM | P51787 | CHO-K1 KCNQ1, thallium flux FluxOR fluorescence; hits give high values;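 active = fluorescence ratio B-score, a plate-corrected score, at least three library SD, with initial intensity B-score within 5 SD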
Target sequence (P51787 whole entry, looked up): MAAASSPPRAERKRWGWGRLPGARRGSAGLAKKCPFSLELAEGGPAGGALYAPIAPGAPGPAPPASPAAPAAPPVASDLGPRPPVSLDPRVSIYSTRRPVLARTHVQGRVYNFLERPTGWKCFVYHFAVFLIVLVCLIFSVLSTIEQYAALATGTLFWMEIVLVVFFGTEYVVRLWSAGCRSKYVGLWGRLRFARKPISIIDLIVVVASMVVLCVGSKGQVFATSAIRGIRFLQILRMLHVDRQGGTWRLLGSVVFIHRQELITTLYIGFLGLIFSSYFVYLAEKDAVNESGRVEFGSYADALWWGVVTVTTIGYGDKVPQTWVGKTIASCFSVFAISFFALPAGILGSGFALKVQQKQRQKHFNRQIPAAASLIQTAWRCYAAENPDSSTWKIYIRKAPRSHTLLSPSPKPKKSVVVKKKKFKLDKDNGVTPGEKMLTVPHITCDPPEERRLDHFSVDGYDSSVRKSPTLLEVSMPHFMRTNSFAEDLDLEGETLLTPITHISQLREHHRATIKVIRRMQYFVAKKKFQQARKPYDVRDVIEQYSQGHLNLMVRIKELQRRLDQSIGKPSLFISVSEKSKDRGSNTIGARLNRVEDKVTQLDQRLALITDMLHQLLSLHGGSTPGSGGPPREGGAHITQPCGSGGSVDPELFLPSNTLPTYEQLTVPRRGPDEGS
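Assay system: stable KCNQ1 CHO-K1 line; medium: assay buffer, equal DMSO in all wells; timing: 90 min dye loading and 20 min compound exposure, both at room temperature; technique: kinetic FluxOR thallium fluorescence, 10-s 1-Hz baseline, 110-s post-stimulus read; read-out basis: B score of baseline-normalized fluorescence ratio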
hERG rescue: shields human hERG channel from block by proarrhythmic agents | Q12809 | CHO-hERG, FluxOR thallium flux, dofetilide IC70 present | activation (rescue from dofetilide block), less the hit threshold, % at 10 µM | 0.51% of 310,000 active | AID 1511;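 active = activation above the mean of controls blocked by dofetilide plus 5 SD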;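 also: thallium influx through hERG after potassium depolarization seen as dye fluorescence rise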
KCNQ1 block: blocks the human KCNQ1 potassium channel; P51787; CHO-K1 KCNQ1, FluxOR thallium flux fluorescence; hits give high values; B-score at 10 µM; 1.3% of 310,000 active;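 active = compounds whose thallium flux B-score, printed positive for inhibition, exceeds three library SD while starting fluorescence stays within three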;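 also: channel opened by potassium depolarization with thallium stimulus after 20 min compound exposure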
KCNK9 inh: human KCNK9 channel inhibition | Q9NPC2 | HEK293 KCNK9, FluxOR thallium flux fluorescence; hits give low values | B-score at 10 µM | 1.2% of 310,000 active;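 active = ratio B-score over 3 SD below the library mean, with starting fluorescence within 5 SD of its mean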;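 also: negative B-score means less thallium flux so channel inhibition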
KCNK3 block: human KCNK3 channel inhibition, primary screen; O14649; CHO-KCNK3 thallium flux, FluxOR fluorescence; hits give low values; B-score at 10 µM; 0.84% of 340,000 active; AID 602410;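 active = B-score under library mean minus 4 SD, starting fluorescence ratio at most library mean plus 5 SD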;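 also: more negative B-score means stronger inhibition of thallium flux through KCNK3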
KCNK9 block conf: confirmation of human KCNK9 potassium channel inhibitors | 43% of 4,900 active | shares compounds with KCNK9 inh | inhibition, % at 10 µM | HEK293 KCNK9 cells, FluxOR thallium flux fluorescence;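 active = thallium signal inhibited by more than 5 SD of the compound-free buffer control wells, on both duplicate plates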;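 also: 0% = assay buffer control wells without compound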
Kir21 sel: selectivity of KCNK9 modulators against mouse Kir2.1. inhibition, % at 10 µM. shares compounds with KCNK9 inh. AID 492993. 4% of 4,900 active. Kir2.1 cells, FluxOR thallium flux fluorescence;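 active = thallium signal drop more than 5 SD beyond the mean of the no-compound control wells, seen in both duplicate plates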;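 also: signal is fluorescence rise after thallium addition divided by baseline fluorescence; plate controls were assay buffer only for no effect and full block by chlorpromazine control for full effect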
HEK293 Tl ctr: second counter-screen for KCNK9 modulators: effect in non-induced cells; 40% of 4,900 active; shares compounds with KCNK9 inh; inhibition, % at 10 µM; non-induced KCNK9-HEK293, FluxOR thallium flux; AID 492997;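 active = thallium signal drop beyond 5 SD of the untreated control mean, on both duplicate plates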;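 also: plate controls were buffer only IC0 wells for no effect and SID17386958 at its maximal inhibitory level for full effect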
The depositor's hits bear a star; i = inactive; . = no result given.

SMILES	KCNQ1 act	hERG rescue	KCNQ1 block	KCNK9 inh	KCNK3 block	KCNK9 block conf	Kir21 sel	HEK293 Tl ctr
CC(C(=O)Nc1ccc(Br)cc1C(=O)c1ccccc1)N1CCOCC1 (centres undefined)	i	-8	i	i	i	.	.	.
COP(=O)(NC(=O)C(Cl)(Cl)Cl)OC	i	-6	i	i	i	.	.	.
O=C(c1ccc(Cl)cc1)C1CCCN(Cc2cccc3cccnc23)C1 (centres undefined)	i	1	i	i	i	i	i	i
CNC(C(=O)c1ccccc1)C(OC)c1cccc([N+](=O)[O-])c1 (centres undefined)	i	-7	i	i	i	.	.	.
Cc1ccc(CN2CCCC(C(=O)c3sccc3C)C2)o1 (centres undefined)	i	-14	i	i	i	i	i	i
O=C(Nc1ccc2ccccc2c1)c1nn(C23CC4CC(CC(C4)C2)C3)cc1Br	i	-12	i	i	i	i	i	i
O=C1CC(=O)N(c2cccc(C(F)(F)F)c2)C(=O)N1	i	-1	i	i	i	.	.	.
COc1ccc(CCNCc2cccn2C)cc1	i	-6	i	i	i	.	.	.
CC(=O)c1c(C)n(C2CCCCC2)c2ccc(O)cc12	i	-10	i	i	i	.	.	.
Cc1ccc(O)c(C(=O)c2cc(C(=O)NCc3ccccc3)c(=O)n(Cc3ccccc3)c2)c1	i	-5	i	-10*	i	38%*	i	46%*
Clc1cnc(Oc2ccc(Oc3ncc(Cl)cc3Cl)cc2)c(Cl)c1	i	-6	i	i	i	i	i	i
O=P(Nc1ccccc1)(Nc1ccccc1)Oc1ccc(Cl)cc1	i	-30	i	i	i	.	.	.
Cc1cc(O)c(CN2CC=C(c3ccccc3)CC2)cc1C(C)C	i	-9	i	i	i	i	i	i
FC(F)(F)c1cccc(-n2nnnc2C2(N3CCOCC3)CCCCC2)c1	i	-7	i	-10*	i	42%*	i	35%*
COc1cccc(C(=O)C2CCCN(Cc3cccc(C)n3)C2)c1 (centres undefined)	i	-6	i	i	i	.	.	.
CC(=O)c1cn(Cc2ccccc2F)c2ccccc12	i	0	i	i	i	.	.	.
COc1ccc(C(=O)C2CCCN(C3CSCCSC3)C2)cc1OC (centres undefined)	i	-14	i	i	i	.	.	.
CC1CN=C(Nc2ccc(F)c(Cl)c2)S1 (centres undefined)	i	-3	i	i	i	.	.	.
COC(=O)Cn1cc(C(=O)c2ccccc2F)c2ccccc21	i	-7	i	i	i	.	.	.
O=C(CN1CC=C(c2ccccc2)CC1)Nc1cc(Cl)ccc1Cl	i	-13	i	i	i	i	i	i
CCN(CC)c1ccc(CC2C(=O)N(C)C(=O)N(C)C2=O)cc1	i	-10	i	i	i	i	i	i
Cc1ccc(NP(=O)(Oc2ccccc2F)Oc2ccccc2F)cc1C	i	-12	i	i	i	.	.	.
COc1ccccc1N1CCN(C2CCCN(C(=O)COc3ccccc3Cl)C2)CC1 (centres undefined)	i	-9	i	i	i	i	i	i
Cc1ccsc1C(=O)C1CCCN(Cc2cccc(-n3cccn3)c2)C1 (centres undefined)	i	-14	i	i	i	i	i	i
O=C(c1cc(F)ccc1F)C1CCCN(Cc2cccc(Cl)c2)C1 (centres undefined)	i	-10	i	i	i	i	i	i
SMILES	KCNQ1 act	hERG rescue	KCNQ1 block	KCNK9 inh	KCNK3 block	KCNK9 block conf	Kir21 sel	HEK293 Tl ctr
CC(=NCCN1CCCCC1)c1c(O)n(-c2ccccc2)c(=O)[nH]c1=O	i	-10	i	i	i	i	i	i
Cc1cccc(CN2CCCC(C(=O)c3cccc(OC(C)C)c3)C2)n1 (centres undefined)	i	-8	i	i	i	i	i	i
CSc1ncc(CN2CCCC(C(=O)c3sccc3C)C2)cn1 (centres undefined)	i	-5	i	i	i	i	i	i
N#CC1=C(N)Oc2c(c(=O)sc3ccccc23)C1c1cccnc1 (centres undefined)	i	-6	i	i	i	.	.	.
N#CCCn1cc(C(=O)Nc2ccccc2Cl)c(-c2ccc([N+](=O)[O-])cc2)n1	i	-4	i	i	i	.	.	.
OC12ONC(c3ccccn3)C1N1CCC2CC1 (centres undefined)	i	-6	i	i	i	.	.	.
c1ccc(P(c2ccccn2)c2ccccn2)cc1	i	-8	i	i	i	.	.	.
Cc1ccc(CN2CCCC(C(=O)c3cccc(C(F)(F)F)c3)C2)o1 (centres undefined)	i	-15	i	i	i	i	i	i
COc1cc(C)c(CN2CC=C(c3ccc(F)cc3)CC2)cc1C	i	-9	i	i	i	i	i	i
Cc1ncc(CN2CCCC(C(=O)c3ccc(C(C)(C)C)cc3)C2)s1 (centres undefined)	i	-12	i	i	i	.	.	.
CCN1CCN(S(=O)(=O)c2cnc(Cl)c(Br)c2)CC1	i	-4	i	i	i	.	.	.
CC(C)n1c(=O)c(C=Nc2ccc(F)cc2)c(O)n(Cc2ccco2)c1=O	i	-6	i	i	i	i	i	i
Cc1cc[n+](Cc2ccccc2)cc1	i	-2	i	i	i	.	.	.
Cc1nc(Cl)sc1C(=O)Nc1ccc2ccccc2c1	i	-7	i	i	i	.	.	.
Cn1cc(C(=O)NCc2ccccc2)c2ccccc21	i	3	i	i	i	.	.	.
COc1ccc(CC2(CCc3ccncc3)C(=O)NC(=O)NC2=O)cc1OC	i	-14	i	i	i	.	.	.

Screening results: PubChem BioAssay, Johns Hopkins Ion Channel Center
